Measured values reported in ChEMBL document CHEMBL4364323, “Synthesis and biological evaluation of moxifloxacin-acetyl-1,2,3-1H-triazole-methylene-isatin hybrids as potential anti-tubercular agents against both drug-susceptible and drug-resistant Mycobacterium tuberculosis strains” (Eur J Med Chem, 2019).
Converted amounts (≈) assume the structure as drawn.

Columns and labels:
Format in all cases: functional
Conditions in all cases: 168 h
[1] = test system: Mycobacterium tuberculosis; experiment: Antimycobacterial activity against multidrug (isoniazid and rifampicin) resistant Mycobacterium tuberculosis 2 incubated for 7 days by rapid direct susceptibility test
Procedure, shortened: (§1)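 Two-fold compound dilutions were mixed with MTB suspension containing 4×10 -3 mg cells per well and incubated at 37 °C in a wet box. MIC was read from the quantity and state of cells in each well under a continuous visual high-magnification system and was re-determined 7 days later.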

[2] = test system: Mycobacterium tuberculosis; experiment: Antimycobacterial activity against multidrug (isoniazid and rifampicin) resistant Mycobacterium tuberculosis 1 incubated for 7 days by rapid direct susceptibility test; procedure, shortened: as §1
[3] = test system: Mycobacterium tuberculosis; experiment: Antimycobacterial activity against rifampicin-resistant Mycobacterium tuberculosis incubated for 7 days by rapid direct susceptibility test; procedure, shortened: as §1

SMILES	MIC [1] [µg/mL]	MIC [2] [µg/mL]	MIC [3] [µg/mL]
COc1c(N2C[C@H]3CCCN(C(=O)Cn4cc(CN5C(=O)/C(=N/NC(N)=S)c6ccccc65)nn4)[C@H]3C2)c(F)cc2c(=O)c(C(=O)O)cn(C3CC3)c12	0.5 (≈ 0.673 µM)	0.25 (≈ 0.337 µM)	0.25 (≈ 0.337 µM)
CO/N=C1/C(=O)N(Cc2cn(CC(=O)N3CCC[C@@H]4CN(c5c(F)cc6c(=O)c(C(=O)O)cn(C7CC7)c6c5OC)C[C@@H]43)nn2)c2ccccc21	1 (≈ 1.43 µM)	0.5 (≈ 0.716 µM)	1 (≈ 1.43 µM)
COc1c(N2C[C@H]3CCCN(C(=O)Cn4cc(CN5C(=O)/C(=N/NC(N)=S)c6cc(F)ccc65)nn4)[C@H]3C2)c(F)cc2c(=O)c(C(=O)O)cn(C3CC3)c12	2 (≈ 2.63 µM)	1 (≈ 1.31 µM)	1 (≈ 1.31 µM)
CO[C@H]1/C=C/O[C@@]2(C)Oc3c(C)c(O)c4c(O)c(c(/C=N/N5CCN(C)CC5)c(O)c4c3C2=O)NC(=O)/C(C)=C\C=C\[C@H](C)[C@H](O)[C@@H](C)[C@@H](O)[C@@H](C)[C@H](OC(C)=O)[C@@H]1C [RIFAMPIN]	> 128	> 128	> 128
COc1c(N2C[C@H]3CCCN(C(=O)Cn4cc(CN5C(=O)C(=O)c6ccccc65)nn4)[C@H]3C2)c(F)cc2c(=O)c(C(=O)O)cn(C3CC3)c12	0.25 (≈ 0.373 µM)	0.5 (≈ 0.747 µM)	0.5 (≈ 0.747 µM)
COc1c(N2CCNC(C)C2)c(F)cc2c(=O)c(C(=O)O)cn(C3CC3)c12 (centres undefined) [GATIFLOXACIN]	0.5 (≈ 1.33 µM)	0.25 (≈ 0.666 µM)	1 (≈ 2.66 µM)
COc1c(N2C[C@@H]3CCCN[C@@H]3C2)c(F)cc2c(=O)c(C(=O)O)cn(C3CC3)c12 [MOXIFLOXACIN]	0.25 (≈ 0.623 µM)	0.25 (≈ 0.623 µM)	0.5 (≈ 1.25 µM)
NNC(=O)c1ccncc1 [ISONIAZID]	> 128	64 (≈ 467 µM)	0.5 (≈ 3.65 µM)
